From PubChem
Only some compounds are listed: those with a hit (about 0.94% of all), similar ones and a draw of the others.
aDG glyco up = activators of alpha-DG glycosylation, primary screen, uHTS, Pro5-aDG cells, AlphaScreen. alpha-DG glycosylation AlphaScreen (IIH6); 0% Pro5, 100% B10-LARGE cell signal. activation, % at 10 µM. 360,000 tested, 0.22% active. AID 624168, 2012;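 active means activation of at least 8% versus controls, or a plate z-score of at least 8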;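 further: Pro5 are CHO cells carrying HIG-tagged alpha-DG that lacks glycosylation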
PKA-R1A activ = activators of PKA-R1A holoenzyme, primary screen, biochemical, fluorescence polarization, Cy5-IP20, bovine R1A, mouse PKAc | 340,000 tested, 0.083% active | cAMP-dependent protein kinase type I-alpha regulatory subunit (Bos taurus) + … | AID 504707, 2011 | PKA-R1A dissociation; scaled: DMSO 0%, 113 µM cGMP 100% | activation, % at 11.4 µM;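 active means percent activation above the mean of all tested compounds plus 3 SD, cut at about 19% in these data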;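 further: higher means more PKAc released from R1A so a rise in polarization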
Fh CTSL1 inh = Fasciola hepatica cathepsin L1 inhibitors, primary screen, counter-screen for PFM18AAP inhibitor project, biochemical, QFRET, fluorogenic peptide substrate; recombinant F. hepatica cathepsin L1, Z-Leu-Arg-MCA fluorescence; inhibition, % at 5.96 µM; 300,000 tested, 0.49% active; AID 1906, 2009;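 active means inhibition above the mean of all tested compounds plus 3 SD, set per screening campaign, cut at about 17% in these data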
PKA-R2B act = activators of PKA-R2B holoenzyme, primary screen, biochemical, fluorescence polarization, Cy5-IP20, human; 340,000 tested, 0.079% active; PKA-R2B holoenzyme dissociation; R2B truncated from residue 108, S112A mutant; 0% DMSO only, 100% 113 µM cGMP; cAMP-dependent protein kinase catalytic subunit beta (Homo sapiens) + cAMP-dependent …; AID 504700, 2011; activation, % at 11.4 µM;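 active means activation above a cutoff set at the mean over all compounds plus 3 SD, cut at about 18% in these data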;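 further: higher means more holoenzyme dissociation and a rise in polarization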
UCH37 DUB inh = inhibitors of human UCH37 deubiquitinase, primary screen, biochemical, Ub-AMC cleavage, fluorescence. inhibition, % (concentration not given with the values). purified proteasome/UCH37. 330,000 tested, 0.33% active. Ubiquitin carboxyl-terminal hydrolase isozyme L5 (Homo sapiens), Q9Y5K5;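 active means mean inhibition over replicate wells above about 20%, limit read from the data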
Target sequence (Q9Y5K5 whole entry, looked up): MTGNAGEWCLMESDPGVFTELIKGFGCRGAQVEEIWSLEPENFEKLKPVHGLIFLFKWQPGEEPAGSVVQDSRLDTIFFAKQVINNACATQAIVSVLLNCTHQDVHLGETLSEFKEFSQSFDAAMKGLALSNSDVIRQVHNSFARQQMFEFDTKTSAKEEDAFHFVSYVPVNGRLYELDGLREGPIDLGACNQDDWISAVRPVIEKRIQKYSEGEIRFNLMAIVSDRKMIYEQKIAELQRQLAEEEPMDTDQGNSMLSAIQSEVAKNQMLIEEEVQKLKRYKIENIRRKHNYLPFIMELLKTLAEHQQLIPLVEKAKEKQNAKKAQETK
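Material: Human UCH37 enzyme supplied as purified proteasome complex | Schedule: 30 min compound-proteasome preincubation then 25 min substrate reaction, room temperature | Detection: AMC fluorescence from Ub-AMC cleavage, excitation 355 nm, emission 460 nm | Benchmarks: Wells without proteasome as full block, compound-free enzyme plus substrate as uninhibited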
Hits are given with their value; – = inactive; · = not tested or not shown.

SMILES	aDG glyco up	PKA-R1A activ	Fh CTSL1 inh	PKA-R2B act	UCH37 DUB inh
CON=C(CS(=O)(=O)c1ccc(C)cc1)c1ccc(OC)cc1	·	·	·	·	–
Brc1ccccc1-n1nnc(-c2nccs2)n1	–	–	–	–	25
CCOC(=O)c1c(NC(=O)CCl)sc(CN(C)C)c1-c1ccccc1	–	–	22	–	–
O=C(Cc1ccccc1)NC1(O)C(=O)c2ccccc2C1=O	–	·	34	·	·
Cc1cc(=O)[nH]c(NN=Cc2ccc(Cl)c([N+](=O)[O-])c2)n1	·	·	·	·	–
N#C/C(=C\c1ccc(O)c(Br)c1)C(=O)NCc1ccccc1	–	–	22	–	–
O=C(Nc1ccccc1C(=O)NCCCN1CCOCC1)c1cccc([N+](=O)[O-])c1	–	–	18	–	–
Cc1ccc(NS(=O)(=O)c2cccc(C(=O)NC3CCN(Cc4ccccc4)CC3)c2)cc1	–	–	·	–	–
CC(C)(C)OC(=O)NCCC(=O)NN=Cc1ccc2ncccc2c1	·	·	·	·	–
COCC(=O)Nc1cccc(-c2ccc3nncn3n2)c1	–	–	–	–	–
COc1ccccc1-[n+]1c(C)cc(/C=C2\Sc3ccccc3N2C)cc1C	–	–	–	–	20
COc1ccc(N=Cc2ccccc2O)cc1	–	–	·	–	–
O=C(C=NO)NCCCN1CCOCC1	·	·	·	·	–
Cc1ccc(OCCOCCN2CCN(C)CC2)c([N+](=O)[O-])c1	–	–	18	–	–
CC(=NNc1ccc(Cl)cc1)c1c(O)cc(C)oc1=O	·	·	·	·	–
COc1ccc(C(=O)/C=C2\Sc3ccccc3N2C)cc1	–	·	–	·	–
O=C(NN=Cc1ccc([N+](=O)[O-])cc1)c1c[nH]c2ccccc12	·	·	·	·	–
Cc1ccc(/C=C(\NC(=O)c2ccccc2)C(=O)OCc2ccccc2)cc1	–	–	22	–	–
Cc1ccc(C(C(=O)NCC2CCCO2)N(C(=O)c2snc(C(N)=O)c2N)c2ccccc2F)o1 (centres undefined)	–	–	19	–	–
O=C(NCCN1CCOCC1)c1ccc2c(c1)N(Cc1ccccc1F)C(=O)CS2	–	–	27	–	–
CC(=O)c1c(C)[nH]c(C(=O)OCc2cccc(C)c2)c1C	–	–	–	–	–
CC(=NO)c1ccn(S(=O)(=O)c2ccc(Cl)cc2)c1	·	·	·	·	–
O=C(CSc1nc2ccccc2n1CC(=O)N1CCCC1)N1CCN(C(=O)c2ccco2)CC1	–	–	27	–	–
CC(NS(=O)(=O)c1ccccc1)C(c1cccs1)N1CCOCC1 (centres undefined)	–	–	79	–	–
COc1ccc(CCN(Cc2ccccn2)C(=S)Nc2ccc(C)cc2)cc1OC	–	–	–	–	–
SMILES	aDG glyco up	PKA-R1A activ	Fh CTSL1 inh	PKA-R2B act	UCH37 DUB inh
O=C(NC(=C(Cl)Cl)S(=O)(=O)c1ccc(Cl)cc1)c1ccccc1	–	–	30	–	–
Cc1n[nH]c(=S)n1N=Cc1ccc(OCc2ccc(Cl)cc2Cl)cc1	·	·	·	·	–
Cc1ccc(N2C(=O)C(Cl)=C(N3CCN(C)CC3)C2=O)c(C)c1	–	–	27	–	–
CC1SC(=NN=Cc2ccco2)N(Cc2ccccc2)C1=O (centres undefined)	·	·	·	·	–
CC1=[N+](C)c2c(ccc3cccnc23)C1(C)C	–	24	·	31	–
COc1cc(C=NN2C(=O)CSC2=S)ccc1O	·	·	·	·	–
CN(C)/C(CN1CCN(C=O)CC1)=C1\N=C(c2ccccc2)OC1=O	–	–	–	–	20
COc1cc(NC(=S)N2CCC(C(N)=O)CC2)c(OC)cc1Cl	–	–	–	–	31
Cc1ccc([N+](=O)[O-])c(C(=O)NN=Cc2cccnc2)c1	·	·	·	·	–
CC1CCN(c2ccccc2NC(=O)c2ccc(F)cc2)CC1	–	–	18	–	–
O=C(COc1ccccc1)N1CCN(S(=O)(=O)c2cccs2)CC1	–	–	19	–	–
S=C(NCCc1ccccc1)Nc1cccc2cnccc12	9.0	–	–	–	–
O=C(NN=Cc1cn(-c2cccs2)nc1-c1ccccc1)c1ccccc1O	·	·	·	·	–
CCOc1cc(C2CC(=O)N3CN(C4CCCCC4)CSC3=C2C#N)ccc1O (centres undefined)	–	–	80	–	·
COc1ccc(S(=O)(=O)N(CC(=O)NN=Cc2cccs2)c2ccc(C)cc2)cc1OC	·	·	·	·	–
COc1ccc(OC)c(C=NN2CCN(c3ccc(Cl)cc3)CC2)c1	·	·	·	·	–
Cc1ccc([N+](=O)[O-])cc1NC(=S)NCCc1ccccc1	–	–	58	–	–
CCN(c1ccccc1)c1nc(C#N)nc(N(CC)c2ccccc2)n1	–	–	30	–	–
CCOC(=O)c1c(C)[nH]c(C(=O)COC(=O)CNC(=O)C2CCCCC2)c1C	–	–	27	–	–
Cc1ccccc1Cn1cc(C=Nn2cnnc2)c2ccccc21	·	·	·	·	–
CN1CCN(C2=C(Cl)C(=O)N(c3ccc(Cl)cc3)C2=O)CC1	–	–	20	–	–
Cn1c(N=Cc2c[nH]c3ccccc23)nc2ccccc21	·	·	·	·	–
Cc1cc(Cl)ccc1NC(=O)CCC(=O)NN=Cc1cc([N+](=O)[O-])ccc1O	·	·	·	·	–
CC(=NNS(=O)(=O)c1ccc(Cl)c([N+](=O)[O-])c1)c1cc2ccccc2o1	·	·	·	·	–
Cc1nc(S(=O)(=O)c2ccc(Cl)cc2)c(NCc2ccccc2)o1	–	–	28	–	·
SMILES	aDG glyco up	PKA-R1A activ	Fh CTSL1 inh	PKA-R2B act	UCH37 DUB inh
O=c1[nH]nc(-c2ccc([N+](=O)[O-])o2)c(=O)[nH]1	–	–	·	–	–
COc1ccccc1C(=O)Nc1ccc2c(c1)CCCN2C(=O)c1cccs1	–	–	–	–	·
COc1ccc(/C=C(/NC(=O)c2ccccc2)C(=O)N2CCOCC2)cc1OC	–	–	19	–	–
CCOC(=O)C1CCCN(C(=O)c2ccc(S(=O)(=O)N3CCCC3)cc2)C1 (centres undefined)	–	–	–	–	–
O=C(NCCN1CCOCC1)c1ccc2c(c1)N(Cc1ccccc1F)C(=O)c1ccccc1S2(=O)=O	–	–	18	–	–
COc1ccccc1CNS(=O)(=O)c1c(C)nc2sccn2c1=O	–	–	–	–	–
O=C(NCCO)/C(=C\c1cccs1)NC(=O)c1cccs1	–	–	18	–	–
